According to ChEMBL document CHEMBL1153784, “Synthesis, characterization, antiamoebic activity and toxicity of novel bisdioxazole derivatives” (Eur J Med Chem, 2009):

What was measured:
[1] = Toxicity in rat H9c2 cells after 48 hrs by MTT assay; assay type: cell-based
In short: (§1)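 Subconfluent H9c2 cardiac myoblasts exposed to increasing compound concentrations for 48 h at 37 °C in 5% CO2, with an untreated control. Cells washed in PBS, given 5 mg/ml MTT for 45 min at 37 °C. Crystals dissolved in acid isopropanol, absorbance read at 570 nm. Viability = absorbance of treated relative to untreated cells. Run in triplicate.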

[2] = test system: Entamoeba histolytica; assay: Antiamoebic activity against Entamoeba histolytica HM1:IMSS trophozoites after 72 hrs by microdilution method; assay type: functional, organism-based
In short: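 Trophozoites grown in Diamond TYIS-33 medium in 96-well plates; amoebae detached by chilling on ice. Compounds from freshly prepared 1 mg/ml DMSO stocks, twofold serial dilutions, DMSO at most 0.016%. Plates gassed with nitrogen 10 min, incubated 37 °C 72 h, washed with 0.9% NaCl, stained, dye released with 0.1 N NaOH, OD 490 nm. IC50 by linear regression of % inhibition vs log dose. Triplicate wells, repeated thrice.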

[3] = Safety index, ratio of IC50 for rat H9c2 cells to IC50 for Entamoeba histolytica HM1:IMSS trophozoites; assay type: toxicity, cell-based; conditions: read-out: Ratio IC50
[4] = Toxicity in rat H9c2 cells assessed as cell viability at 12.5 ug/ml after 48 hrs by MTT assay; assay type: cell-based; conditions: read-out: Activity; in short: as §1

| Structure (SMILES) | IC50 at 48 h [1] | IC50 [2] | selectivity ratio [3] | viability at 48 h, 12.5 ug/ml [4] |
| --- | --- | --- | --- | --- |
| Clc1cccc(C2ON=C(c3ccc(C4=NOC(c5cccc(Cl)c5)O4)cc3)O2)c1 (stereo not given) | 8 µM | 1.41 µM | 5.67 | 83.5% |
| COc1ccc(C2ON=C(c3ccc(C4=NOC(c5ccc(OC)c(OC)c5)O4)cc3)O2)cc1OC (stereo not given) |  | 4.38 µM |  |  |
| Clc1ccc(C2ON=C(c3ccc(C4=NOC(c5ccc(Cl)c(Cl)c5)O4)cc3)O2)cc1Cl (stereo not given) |  | 6.1 µM |  |  |
| CCc1ccc(C2ON=C(c3ccc(C4=NOC(c5ccc(CC)cc5)O4)cc3)O2)cc1 (stereo not given) |  | 2.78 µM |  |  |
| Clc1ccc(C2ON=C(c3ccc(C4=NOC(c5ccc(Cl)cc5)O4)cc3)O2)cc1 (stereo not given) |  | 4.21 µM |  |  |
| Cc1ccc(C2ON=C(c3ccc(C4=NOC(c5ccc(C)cc5)O4)cc3)O2)cc1 (stereo not given) | 49 µM | 1.05 µM | 46.7 | 82% |
| CC(C)c1ccc(C2ON=C(c3ccc(C4=NOC(c5ccc(C(C)C)cc5)O4)cc3)O2)cc1 (stereo not given) |  | 4.65 µM |  |  |
| Clc1ccccc1C1ON=C(c2ccc(C3=NOC(c4ccccc4Cl)O3)cc2)O1 (stereo not given) | 34 µM | 1.22 µM | 27.9 | 96.2% |
| c1ccc(C2ON=C(c3ccc(C4=NOC(c5ccccc5)O4)cc3)O2)cc1 (stereo not given) |  | 3.96 µM |  |  |
| O/N=C/c1ccc(/C=N/O)cc1 |  | 5.73 µM |  |  |
| Cc1ncc([N+](=O)[O-])n1CCO [METRONIDAZOLE] | > 116 µM |  | > 64.4 |  |
| COc1ccc(C2ON=C(c3ccc(C4=NOC(c5ccc(OC)cc5)O4)cc3)O2)cc1 (stereo not given) | > 17 µM | 1.01 µM | > 16.8 | 89% |
